Measured values taken from ChEMBL document CHEMBL4184218, “Design, synthesis and biological evaluation of new carbazole derivatives as anti-cancer and anti-migratory agents” (Bioorg Med Chem, 2018).
The source made the active and inactive calls. The calls are words filed in the database; no cut-off is given here.

Tests used:
MCF7 = assay: Growth inhibition of human MCF7 cells after 24 hrs by SRB assay; format: functional; conditions: MCF7, 24 h
In short: (§1)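 Sulforhodamine B growth assay in MCF-7 or MDA-MB-231 breast cancer cells after 24 h of compound treatment. GI50 is the concentration giving 50% inhibition of proliferation, with an upper test limit of 50 µM. Values are the mean of triplicate experiments.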

MDA-MB-231 [1] = assay: Growth inhibition of human MDA-MB-231 cells after 24 hrs by SRB assay; format: functional; conditions: MDA-MB-231, 24 h; in short: as §1
MDA-MB-231 [2] = assay: Anti-migratory activity against human MDA-MB-231 cells assessed as cell migration at 10 uM after 12 hrs by scratch wound-healing assay; format: functional, cell-based
In short: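 Scratch wound-healing assay in MDA-MB-231 cells with test compounds at 10 µM against vehicle (0.02% DMSO). Wounds were photographed at 0, 12 and 24 h. Migration was taken as the distance travelled from the scratch edge toward its centre, relative to control. Values are the average of three independent experiments.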

MCF-10A [3] = assay: Growth inhibition of human MCF10A cells up to 36 uM after 24 hrs by CellTiter 96 aqueous one solution cell proliferation assay; format: cell-based
MCF-10A [4] = assay: Cytotoxicity against human MCF10A cells assessed as reduction in cell viability at 30 to 50 uM after 24 hrs by CellTiter 96 aqueous one solution cell proliferation assay; format: cell-based
[5] = target: Ras-related C3 botulinum toxin substrate 1 (Homo sapiens) (UniProt P63000); assay: Inhibition of Rac1 in human MDA-MB-435 cells assessed as reduction in Rac-GTP level atv 250 nM after 24 hrs by ELISA-based pull down assay; format: cell-based
[6] = target: Ras-related C3 botulinum toxin substrate 1 (Homo sapiens) (UniProt P63000); assay: Inhibition of Rac1 in human MDA-MB-231 cells assessed as reduction in Rac-GTP level at 250 nM after 24 hrs by ELISA-based pull down assay; format: cell-based
MDA-MB-231 [7] = assay: Anti-migratory activity against human MDA-MB-231 cells assessed as reduction in cell migration at 5 uM after 24 hrs by scratch wound-healing assay relative to control; format: functional; set-up: scale not given: the % may be the effect or the level left
[8] = Growth inhibition of human MCF10A cells at 10 uM after 24 hrs by MTT assay relative to control; format: cell-based, MCF-10A; conditions: read-out: GI
[9] = target: Ras-related C3 botulinum toxin substrate 1 (Homo sapiens, UniProt P63000, G15A); assay: Inhibition of Vav2 binding to Rac1 G15A mutant in human MDA-MB-231 cells after 1 hr by pull down assay; format: cell-based
[10] = target: Ras-related C3 botulinum toxin substrate 1 (Homo sapiens) (UniProt P63000); assay: Inhibition of Rac1 in human MDA-MB-435 cells assessed as reduction in phosphorylation at Thr423 residue at 2 uM after 24 hrs by Western blot analysis; format: cell-based

SMILES | GI50 (MCF7) | GI50 (MDA-MB-231 [1]) | further results
CCn1c2ccccc2c2cc(NC(=O)c3nccnc3C(=O)NCCN3CCOCC3)ccc21 | > 50 µM | > 50 µM | 
CCn1c2ccccc2c2cc(C(=O)Nc3cccnc3N3CCOCC3)ccc21 | > 50 µM | > 50 µM | Activity (MDA-MB-231 [2]): Active; growth inhibition (GI) (MCF-10A [3]): Non-Toxic; Activity (MCF-10A [4]): Non-Toxic; inhibition [5]: 55%; inhibition [6]: 55%
CCn1c2ccccc2c2cc(NC(=O)c3cccnc3N3CCOCC3)ccc21 | > 50 µM | > 50 µM | Activity (MDA-MB-231 [2]): Active
CCn1c2ccccc2c2cc(Nc3ncccc3NC(=O)c3cccnc3)ccc21 | 41 µM | 31 µM | 
CCn1c2ccccc2c2cc(Nc3ncccc3NC(=O)CCN3CCCCC3)ccc21 | 15 µM | 23 µM | 
CCn1c2ccccc2c2cc(NC(=O)c3nccnc3C(=O)NCCCN3CCOCC3)ccc21 | > 50 µM | > 50 µM | 
CCn1c2ccccc2c2cc(Nc3ncccc3C(=O)Nc3cc(OC)c(OC)c(OC)c3)ccc21 | > 50 µM | > 50 µM | 
CCn1c2ccccc2c2cc(Nc3ncccc3C(=O)NCCCN3CCOCC3)ccc21 | 28 µM | > 50 µM | 
CCn1c2ccccc2c2cc(NC(=O)c3nccnc3C(=O)NCCOC)ccc21 | > 50 µM | > 50 µM | 
CCN(CC)CCNC(=O)c1cccnc1Nc1ccc2c(c1)c1ccccc1n2CC | 14 µM | 18 µM | 
CCn1c2ccccc2c2cc(NC(=O)c3nccnc3C(=O)NCCCn3ccnc3)ccc21 | > 50 µM | > 50 µM | 
CCn1c2ccccc2c2cc(NC(=O)c3cccnc3N3CCN(c4ccccc4)CC3)ccc21 | > 50 µM | > 50 µM | 
CCn1c2ccccc2c2cc(C(=O)Nc3cccnc3NCCCN3CCOCC3)ccc21 | 32 µM | 39 µM | 
CCn1c2ccccc2c2cc(Nc3ncccc3C(=O)NCCCn3ccnc3)ccc21 | 27 µM | > 50 µM | 
CCn1c2ccccc2c2cc(NC(=O)c3cccnc3N3CCN(C(C)=O)CC3)ccc21 | > 50 µM | > 50 µM | 
CCn1c2ccccc2c2cc(NC(=O)c3ccccc3C(=O)NCCOC)ccc21 | > 50 µM | > 50 µM | 
CCn1c2ccccc2c2cc(NC(=O)c3cccnc3NCCCN3CCOCC3)ccc21 | > 50 µM | 19 µM | 
CCn1c2ccccc2c2cc(Nc3ncccc3C(=O)NCCN3CCN(C(=O)OC(C)(C)C)CC3)ccc21 | > 50 µM | > 50 µM | 
CCN(CC)CCCC(C)NC(=O)c1cccnc1Nc1ccc2c(c1)c1ccccc1n2CC (configuration not stated) | 13 µM | 18 µM | 
CCn1c2ccccc2c2cc(NC(=O)c3ccccc3C(=O)NCCO)ccc21 | > 50 µM | > 50 µM | 
CCn1c2ccccc2c2cc(Nc3ccnc(NCCCN4CCOCC4)n3)ccc21 | 14 µM | 15 µM | Activity (MDA-MB-231 [7]): 17%; inhibition at 24 h, 10 µM [8]: 50%; IC50 [9]: 1.1 µM; inhibition [10]: 60%
